Measured values pooled from the literature.
Protocols differ between the studies behind these lines.
Target: Kappa-type opioid receptor (OPRK1, Homo sapiens, UniProt P41145)

With `Clc1ccc(CSc2nnc(-c3ccccn3)n2Cc2cccs2)cc1Cl` the EC50 was 0.39 µM (β-arrestin recruitment, agonist, imaging).
`CCCCN1CCC(COC(=O)c2ccc(N)c(OCF)c2)CC1` gave a Ki of > 10 µM (cell-free assay, radioligand).
With `O=C(c1ccccn1)N(Cc1cccs1)C1(C(=O)NC2CCCCC2)CCCCC1` the EC50 was 0.11 µM (β-arrestin recruitment, agonist).
For `CCOCc1nc(O)c(-c2nnc(Cc3ccc(Cl)cn3)o2)c(O)c1-c1c(OC)cccc1OC`, the IC50 was > 30 µM (ligand displacement, radioligand).
For `Cc1nccc2c1c(=O)n(C)c1cc(OC[C@@H](N)CC(C)C)c(C#N)cc21`, the IC50 was 29 µM (cell-free assay).
`Cc1ccc(C(=O)NCC2CCN(Cc3ccc(C(C)C)cc3)CC2)cc1` has a Ki of > 10 µM (cell-free assay).
For `O[C@@H]1[C@H](O)[C@@H]2C[C@@H]2[C@H]1n1cnc2c(NCCc3ccccc3)nc(C#Cc3ccccc3)nc21`, the Ki was > 10 µM (cell-free assay).
`OC[C@@]12C[C@@H]1[C@@H](n1cnc3c(NC(C4CCCC4)C4CCCC4)nc(Cl)nc31)[C@H](O)[C@@H]2O` has a Ki of 0.11 µM (cell-free assay, radioligand).
`CNC(=O)[C@@]12C[C@@H]1[C@@H](n1cnc3c(NC)cc(C#Cc4ccc(Cl)s4)nc31)[C@H](O)[C@@H]2O` has a Ki of > 10 µM (cell-free assay).
With `OCCCN1CC[C@@H]2C[C@H]1c1cc(-c3ccc(C(F)(F)F)cc3)ccc12` the Ki was 7.09 µM (ligand displacement, radioligand).
For `Cc1cc(C)nc(C(=O)NC[C@@H]2CCCN(Cc3ccc(F)c(F)c3)C2)c1`, the Ki was 6.46 µM (cell-free assay).
With `O[C@@H]1[C@H](O)[C@@H]2C[C@@H]2[C@H]1n1cnc2c(NCc3cccc(Cl)c3)ncnc21` the Ki was > 10 µM (cell-free assay).
